Data on 19 molecules can be found in ChEMBL document CHEMBL5335782, “Discovery of new imidazotetrazinones with potential to overcome tumor resistance” (Eur J Med Chem, 2023).

Calls of active or inactive are those of the source. The calls are words filed in the database; no cut-off is given here. Bounds are passed on as bounds.

The GI50 is the concentration that inhibits growth by half. By half-life is commonly meant the time in which the quantity being followed falls by half.

The nature of series [1]: Antiproliferative activity against human U373V cells assessed as inhibition of cell growth measured […] by MTT assay. The class given is functional. The method, boiled down:
(§1)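 Cells seeded at 6.5×10^2/well, left overnight, then exposed to vehicle or agent (n = 4-8; final 0.5–1000 μM; DMSO stocks of 50 or 10 mM diluted in medium). MTT read at time of addition and after 6 days at 37 °C, 5% CO₂. MTT 0.4 mg/mL for 4 h, formazan taken up in DMSO, A550. GI50 from non-linear regression; mean ± SD of >3 experiments.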

Series [2] can be described thus: Antiproliferative activity against MGMT-expressing human U373M cells assessed as inhibition of cell growth measured after […] by MTT assay. The class given is functional. The method, boiled down:
as §1
On the technique in general: Tetrazolium dyes change colour on reduction, which living cells bring about.

The subject of series [3] is HCT-116. The series is described as follows: Antiproliferative activity against MMR-deficient human HCT-116 cells assessed as inhibition of cell growth measured after […] by MTT assay. The class given is functional. In short, it runs like this:
as §1

The nature of series [4]: Cytotoxicity against human MRC5 cells assessed as inhibition of cell growth measured after 7 days by MTT assay. The note with it: time 7 day. The class given is toxicity, cell-based. In short, it runs like this: as §1
Series [5] can be described thus: Half life of the compound in phosphate buffered saline at pH 7.4 by 1H NMR spectroscopic analysis. The class given is physicochemical. The method, boiled down: (§2)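 Half-life followed by ¹H NMR spectroscopy in phosphate buffers at pH 7.4 or 5.5.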
A short description of series [6]: Half life of the compound in phosphate buffered saline at pH 5.5 by 1H NMR spectroscopic analysis. The class given is physicochemical. The method, boiled down:
as §2

Series [7] can be described thus: Half life of the compound in phosphate buffered saline at pH 7.4 by LC-MS analysis. The class given is physicochemical. In short, it runs like this:
(§3)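 Half-life in phosphate buffers at pH 5, 6.8 or 7.4 followed by LC-MS; mean of two independent experiments.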

A short description of series [8]: Half life of the compound in phosphate buffered saline at pH 6.8 by LC-MS analysis. The class given is physicochemical. The method, boiled down:
as §3

Series [9] can be described thus: Half life of the compound in phosphate buffered saline at pH 5 by LC-MS analysis. The class given is physicochemical. The method, boiled down:
as §3

Series [10] is described as follows: Half life in human plasma. The class given is ADME, cell-free.
Series [11] in a line: Half life in rat plasma. The class given is ADME, cell-free.
Series [12] can be described thus: Intrinsic clearance in human liver microsomes in presence of NADPH. Particulars: read-out: CLH. The class given is ADME, Microsome. (In general: Liver microsomes are a subcellular fraction often used to study metabolism.)
Series [13] can be described thus: Half life in human liver microsomes in presence of NADPH. The class given is ADME, Microsome.
The nature of series [14]: Intrinsic clearance in human liver microsomes in absence of NADPH. The class given is ADME, Microsome. The note with it: read-out: CLH.
Series [15] in a line: Half life in human liver microsomes in absence of NADPH. The class given is ADME, Microsome.
The nature of series [16]: Intrinsic clearance in rat liver microsomes in presence of NADPH. The class given is ADME, Microsome. The note with it: read-out: CLH.
Series [17] in a line: Half life in rat liver microsomes in presence of NADPH. The class given is ADME, Microsome.
Series [18] is described as follows: Intrinsic clearance in rat liver microsomes in absence of NADPH. The class given is ADME, Microsome. Particulars: read-out: CLH.
Series [19] is described as follows: Half life in rat liver microsomes in absence of NADPH. The class given is ADME, Microsome.
Series [20] in a line: Permeability of the compound measured after 6 hrs by PAMPA assay. The class given is ADME. The note with it: read-out: permeability. The method, boiled down: (§4)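 PAMPA passive-diffusion assay run as contract research under the provider's protocols, with control compounds. After 6 h incubation, permeability (Pe) and percentage recovery determined.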
Background: PAMPA measures passive passage across an artificial lipid membrane.

Series [21] can be described thus: Permeability of the compound assessed as drug recovery measured after 6 hrs by PAMPA assay. The class given is ADME. The note with it: read-out: Drug recovery. The method, boiled down:
as §4

The nature of series [22]: Ratio of permeability across dog MDCK cells transfected with MDR1 to permeability across wild type dog MDCK cells. The class given is ADME, cell-based, Canis lupus familiaris.
Series [23] is described as follows: Stability of the compound in phosphate buffered saline at pH 7.4 by 1H NMR spectroscopy. The class given is physicochemical. Particulars: buffer. In short, it runs like this:
as §2

The nature of series [24]: Stability of the compound in phosphate buffered saline at pH 5.5 by 1H NMR spectroscopy. The class given is physicochemical. Particulars: buffer. The method, boiled down: as §2
Series [25] in a line: Selectivity ratio of GI50 for cytotoxicity against human MRC5 cells to GI50 for antiproliferative activity against MMR-deficient human HCT-116 cells. The class given is toxicity, cell-based. Particulars: MRC5 cells versus MMR-deficient HCT-116 cells, read-out: RatioGI50.
For the next series, the system named is U373V. Kind of series: Inhibition of cell colony formation in human U373V cells assessed as reduction in clonogenic survival at >=10 uM incubated for 24 hrs followed by drug removal and incubation in medium for 14 days. The class given is functional, cell-based. In short, it runs like this:
(§5)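 Clonogenic survival: exponentially growing cells seeded in triplicate at 400 cells/well, attached overnight, then exposed for 24 h to 0, 2, 20 or 50 μM agent. Medium then replaced with drug-free medium for 14 days, or until control colonies held ≥50 cells. Colonies fixed in cold methanol, stained with 0.5% methylene blue, counted, and expressed relative to control. 2–3 experiments.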

The subject of a further series is U373M. The series is described as follows: Inhibition of cell colony formation in MGMT-expressing human U373M cells assessed as reduction in clonogenic survival at >=10 uM incubated for 24 hrs followed by drug removal and incubation in medium for 14 days. The class given is functional, cell-based. The method, boiled down: as §5
Series [26] concerns HCT-116. Kind of series: Inhibition of cell colony formation in MMR-deficient human HCT-116 cells assessed as reduction in clonogenic survival at >=10 uM incubated for 24 hrs followed by drug removal and incubation in medium for 14 days. The class given is functional, cell-based. In short, it runs like this: as §5
The test system of series [27] is HCT-116. The series is described as follows: Induction of cell cycle arrest in MMR-deficient human HCT-116 cells assessed as accumulation of cells at pre-G1 phase at 20 uM measured after 120 hrs by propidium iodide staining based flow cytometry (Rvb ~5%). The class given is functional.
Series [28] in a line: Induction of cell cycle arrest in MGMT-expressing human U373M cells assessed as accumulation of cells at G2/M phase at 20 uM measured after 120 hrs by propidium iodide staining based flow cytometry. The class given is functional.
Series [29] can be described thus: Induction of cell cycle arrest in MGMT-expressing human U373M cells assessed as accumulation of cells at G1 phase at 20 uM measured after 120 hrs by propidium iodide staining based flow cytometry (reference value: 66%). The class given is functional.

`C#CCn1nnc2c(-c3nc(CO)cs3)ncn2c1=O`: the GI50 in [1] worked out at 24.4 µM; in [2], 14.8 µM; with HCT-116 [3], 17.8 µM.
The matching figures for `C#CCn1nnc2c(-c3nc(-c4ccncc4)cs3)ncn2c1=O`: 23.5 µM, 25.1 µM and 29 µM.
Take `C#CCn1nnc2c(-c3nc(C)cs3)ncn2c1=O`: the concentration for 50% growth inhibition (GI50) in series [1] is 8.45 µM; in series [2], 7.44 µM; in the series with HCT-116 [3], 7.04 µM. Also, the GI50 at 168 h in series [4] amounted to 25 µM. Besides, the half-life is 1.47 h in series [5]; 0.12 h in series [6]; 2.81 h in series [7]; 3.57 h in [8]; > 8 h in series [9]; 2.97 min in series [10]. The half-life in series [11] was determined as 3.54 min; in series [13], 0.237 h; in [15] it was 1.27 h; in series [17], 0.34 h; in [19] it was 1.57 h. Besides, the microsomal CLint in series [12] came out at 97.8 µL/min/mg; in series [14], 18.6 µL/min/mg; in series [16], 68.5 µL/min/mg; in [18], 14.7 µL/min/mg. Besides, the Papp at 6 h in [20] worked out at 3.68 ×10⁻⁶ cm/s. In series [21], the recovery at 6 h amounted to 18.5%. The Ratio in [22] came out at 1.16. The Stability entry in series [23] and in series [24] was “Stable” in each case.
In the case of `C#CCn1nnc2c(-c3nc(CN4CCOCC4)cs3)ncn2c1=O`, the values for the GI50 (in series [1]; in series [2]; in the series with HCT-116 [3]) were 23.9 µM, 10.2 µM and 12.2 µM, respectively.
Taken in the same sequence, the figures for `C#CCN/N=N/c1[nH]cnc1-c1nccs1` were 7.51 µM, 5.81 µM and 5.97 µM.
The matching figures for `C#CCn1nnc2c(-c3nc(C4CCCC4)cs3)ncn2c1=O`: 23.7 µM, 11.8 µM and 19.2 µM.
Taken in the same sequence, the figures for `C#CCn1nnc2c(-c3nc(-c4ccc(S(C)(=O)=O)cc4)cs3)ncn2c1=O` were 22 µM, 14.7 µM and 37 µM.
Turning to `C#CCn1nnc2c(-c3nc(C(C)(C)C)cs3)ncn2c1=O`, the GI50 in [1] came out at 27.3 µM; in series [2], 19.2 µM; in the series on HCT-116 [3], 25.1 µM.
As for `C#CCn1nnc2c(-c3nccs3)ncn2c1=O`, the GI50 in series [1] worked out at 3.59 µM; in [2] it was 4.09 µM; in the series with HCT-116 [3], 5.35 µM. For the same molecule, the GI50 at 168 h in series [4] was determined as 25 µM. For the same molecule, the selectivity ratio in series [25] is > 5. Besides, the inhibition entry in the series with U373V, with U373M and with HCT-116 [26] was “Active” each time. The Activity in the series with HCT-116 [27] is >60%; in [28], 21%; in series [29] it was 43%. For the same molecule, the half-life in [5] was 3 h; in series [6], 1.07 h; in series [7], 3.29 h; in series [8] it was 5.46 h; in series [9] it was > 8 h; in series [10], 3.34 min. For the same molecule, the half-life in series [11] stood at 2.66 min; in series [13], 0.527 h; in series [15] it was 1.53 h; in series [17], 0.63 h; in series [19] it was 1.32 h. For the same molecule, the microsomal CLint in [12] turned out to be 44 µL/min/mg; in series [14], 16.4 µL/min/mg; in series [16] it was 37.2 µL/min/mg; in series [18], 17.5 µL/min/mg. For the same molecule, the Papp at 6 h in [20] amounted to 3.18 ×10⁻⁶ cm/s. Also, the recovery at 6 h in series [21] is 17.5%. For the same molecule, in series [22], the Ratio is 1.11. For the same molecule, the Stability entry in series [23] and in series [24] was “Stable” throughout.
Take `C#CCn1nnc2c(-c3nc(-c4ccc(F)cc4)cs3)ncn2c1=O`: the figures for the GI50 (in [1]; in series [2]; in the series on HCT-116 [3]) were 27.9 µM, 19.7 µM and 27.6 µM, respectively.
The matching figures for `C#CCn1nnc2c(-c3nc(C(F)(F)C(F)(F)F)cs3)ncn2c1=O`: 27.1 µM, 25.8 µM and 27.7 µM.
Take `C#CCn1nnc2c(-c3nc(C4CCC4)cs3)ncn2c1=O`: the GI50 in series [1] came to 24.2 µM; in series [2] it was 25.5 µM; with HCT-116 [3], 20.3 µM.
The matching figures for `C#CCn1nnc2c(-c3nc(C(=C)C)cs3)ncn2c1=O`: 18.7 µM, 14.2 µM and 16.7 µM.
As to `C#CCn1nnc2c(-c3nc(C(F)(F)F)cs3)ncn2c1=O`, the GI50 in series [1] stood at 28.2 µM; in series [2], 25.4 µM; in the series on HCT-116 [3], 21.5 µM.
The matching figures for `C#CCn1nnc2c(-c3nc(C4CC4)cs3)ncn2c1=O`: 27.1 µM, 25.8 µM and 27.7 µM.
The matching figures for `Nc1nc[nH]c1-c1nccs1`: > 100 µM, 89.3 µM and 97 µM.
Taken in the same sequence, the figures for `C#CCn1nnc2c(-c3nc(C(C)C)cs3)ncn2c1=O` were 23.6 µM, 19 µM and 25.4 µM.
Turning to `C#CCn1nnc2c(-c3ncc(C)s3)ncn2c1=O`, the GI50 in series [1] amounted to 6.84 µM; in series [2], 3.99 µM; in the series on HCT-116 [3] it was 4.6 µM.
The matching figures for `C#CCn1nnc2c(-c3nc(CC)cs3)ncn2c1=O`: 23.5 µM, 9.67 µM and 14.8 µM.
